Measurements taken from PubChem BioAssay.
Calls of active or inactive are those of the source.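 The calls were made as follows, unless noted: active = inhibition above 20% together with a positive visual image hit; inconclusive = visual image hit but inhibition not above 20%; inactive = no visual image hit.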

Tests used:
[1] = inhibitors of TNFa-induced NFkB p65 translocation, primary screen, imaging, HUVEC, MLSMR starter and 10KST1 sets (AID 438); details: HUVEC TNFa-induced p65 nuclear translocation; cell count: measured here: nuclei count (cytotoxicity indicator), at 2.08 µM; inhibition: at 2 µM, stronger effect = higher value, 0% TNFa-plus-vehicle, 100% no-TNFa wells;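 also: compound added about 3h40 before a 20 min TNFalpha stimulation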;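 as to inhibition: signal is the nuclear over cytoplasmic p65 intensity ratio per well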
[2] = inhibitors of E-selectin induction by TNFa, primary screen, imaging, HUVEC, immunofluorescence, MLSMR starter and 10KST1 sets (AID 487;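 active = visually confirmed hit in the image check and inhibition above 20%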;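 as to inhibition: signal is fraction of cell area covered by stained E-selectin grains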;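 as to nuclei count: 100% = median nuclei count of all wells on the same plate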); details: HUVEC TNFalpha-induced E-selectin immunofluorescence imaging, at 2 µM; inhibition: stronger effect = higher value; nuclei count: measured here: cell number, toxicity
[3] = DUSP6 inhibitors restoring Erk phosphorylation by chemical complementation, primary imaging in DUSP6-transfected HeLa (AID 609;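 active = compounds giving at least 50% inhibition in the cell-based MKP-3 phosphatase rescue imaging test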;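 as to inhibition: phospho-Erk level distribution per well compared with pooled transfected vehicle control wells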); details: HeLa MKP-3 transfected, phospho-Erk imaging KS statistic, at 10 µM, cells stimulated with TPA for 15 min
[4] = molecular target: Dual specificity protein phosphatase 6 (Homo sapiens) (UniProt Q16828); test: as above; details: HeLa MKP-3 transfected, phospho-Erk imaging KS statistic; at 10 µM; stronger effect = higher value; cells stimulated with TPA for 15 min
[5] = molecular target: Voltage-gated potassium channel subunit beta-2 (Rattus norvegicus) (UniProt P62483); test: KvBeta enzyme negative modulators, primary screen, biochemical, NADPH fluorescence (AID 622;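 active = fluorescence slope higher than the sample average by over 3 SD, cut at about -0.22 in these data, passing the limit was not always enough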;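 also: slope of raw intensity against log time taken from 70 to 1610 s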); details: recombinant KvBeta, 4-cyanobenzaldehyde reduction, at 10 µM, stronger effect = higher value
[6] = molecular target: Voltage-gated potassium channel subunit beta-2 (Rattus norvegicus) (UniProt P62483); test: KvBeta positive modulators, primary screen, biochemical, NADPH fluorescence (AID 623;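 active = NADPH fluorescence slope more negative than the mean of all samples by about 3 SD, 99.7% confidence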;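 also: fluorescence intensity change per second fitted from 20 to 320 s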); details: Recombinant KvBeta, NADPH fluorescence decrease slope, 10 min; at 10 µM; stronger effect = lower value
[7] = molecular target: Muscarinic acetylcholine receptor M4 (Homo sapiens) (UniProt P08173); test: compounds altering M4/GIRK thallium flux, either direction, primary screen, M4 allosteric agonist project, cell-based, HEK293 M4/GIRK, BTC-AM (AID 625;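 active = fluorescence slope after compound addition differing from the mean of all tested samples at 99.7% confidence, mostly higher but some lower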;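 also: thallium influx through GIRK channels coupled to M4 in HEK293 cells with BTC-AM dye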); details: at 10 µM, actives lie on both sides
Procedure, shortened: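 System: HEK293 cells with M4 receptor and GIRK channels | Incubation: Cells overnight at 37 °C, BTC-AM loading 1 h, reads 2 min total | Technique: Kinetic BTC-AM fluorescence sampled at 1 Hz, 10 s pre-addition baseline | Measure: Post-addition slope, 15–24 s, of baseline-normalized fluorescence | Control set: Carbachol positive, DMSO negative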

[8] = inhibitors of larval lipid processing in zebrafish, primary screen, whole organism, PED6 fluorescence, gall bladder and intestine (AID 686;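 active = a full or partial loss of lipid-probe fluorescence in the fish gall bladder, intestine or both, judged by eye; inactive = no fluorescence loss, or compound toxic to the fish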;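 also: larvae 5 to 7 days old with five fish per well; signal comes from phospholipase A2 cleavage of quenched PED6 carried via bile; overnight exposure to compound and PED6 before scoring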); details: Zebrafish larvae PED6 lipid processing, fluorescence scoring; screened at 20 µM (by protocol)
Procedure, shortened: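 Test system – live zebrafish larvae aged 5-7 days, whole organism · Buffer or medium – E3 fish medium · Reagent – quenched phospholipase substrate PED6, 100 nM final, ingested by larvae · Doses – 20 µM single dose · Incubation – overnight compound and PED6 incubation · Technique – visual fluorescence microscopy scoring of gall bladder, gut · Read-out basis – visual per-well fluorescence inhibition score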

[9] = inhibitors of Chlamydomonas gravitaxis, primary screen, whole organism, Chlamydomonas reinhardtii, WT vs cilia-less mutant, absorbance, 96-well (AID 463189;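 active = inhibition at or above 50% relative to wild type and mutant plate controls; inactive = inhibition below 50%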;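 also: 0% = wild type cc124 cells in DMSO and 100% = ciliumless bld1 mutant cells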); details: OD600 absorbance, 2 days, at 10 µM, stronger effect = higher value
[10] = measured here: cell density z-score
[11] = measured here: nuclear c-Myc green intensity z-score
[12] = measured here: nuclear pErk red intensity z-score, stronger effect = higher value

Sequence of Voltage-gated potassium channel subunit beta-2 (Rattus norvegicus) (P62483 whole entry, looked up): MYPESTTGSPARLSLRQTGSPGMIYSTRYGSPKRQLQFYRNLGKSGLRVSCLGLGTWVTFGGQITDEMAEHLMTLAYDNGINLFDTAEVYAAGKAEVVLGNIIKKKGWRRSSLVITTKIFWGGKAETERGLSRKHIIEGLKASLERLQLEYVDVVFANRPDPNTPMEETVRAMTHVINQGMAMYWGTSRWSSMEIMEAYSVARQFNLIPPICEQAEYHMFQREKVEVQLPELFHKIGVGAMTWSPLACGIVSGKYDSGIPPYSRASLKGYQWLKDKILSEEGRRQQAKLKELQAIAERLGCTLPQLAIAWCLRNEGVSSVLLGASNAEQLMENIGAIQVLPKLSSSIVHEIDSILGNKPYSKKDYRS
Sequence of Muscarinic acetylcholine receptor M4 (Homo sapiens) (P08173 whole entry, looked up): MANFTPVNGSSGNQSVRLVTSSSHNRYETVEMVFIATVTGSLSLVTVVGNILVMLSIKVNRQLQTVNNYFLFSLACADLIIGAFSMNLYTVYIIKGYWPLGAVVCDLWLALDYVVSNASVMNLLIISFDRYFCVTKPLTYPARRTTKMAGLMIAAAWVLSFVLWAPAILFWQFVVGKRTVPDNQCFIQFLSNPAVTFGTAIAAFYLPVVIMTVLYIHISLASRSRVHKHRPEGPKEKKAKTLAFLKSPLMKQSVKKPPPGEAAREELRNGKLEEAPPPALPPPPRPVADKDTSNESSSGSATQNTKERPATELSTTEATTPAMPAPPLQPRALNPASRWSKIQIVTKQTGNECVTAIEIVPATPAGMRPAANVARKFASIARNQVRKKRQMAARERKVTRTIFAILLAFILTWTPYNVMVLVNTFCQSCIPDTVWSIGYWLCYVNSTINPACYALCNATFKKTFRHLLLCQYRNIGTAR
Sequence of Dual specificity protein phosphatase 6 (Homo sapiens) (Q16828 whole entry, looked up): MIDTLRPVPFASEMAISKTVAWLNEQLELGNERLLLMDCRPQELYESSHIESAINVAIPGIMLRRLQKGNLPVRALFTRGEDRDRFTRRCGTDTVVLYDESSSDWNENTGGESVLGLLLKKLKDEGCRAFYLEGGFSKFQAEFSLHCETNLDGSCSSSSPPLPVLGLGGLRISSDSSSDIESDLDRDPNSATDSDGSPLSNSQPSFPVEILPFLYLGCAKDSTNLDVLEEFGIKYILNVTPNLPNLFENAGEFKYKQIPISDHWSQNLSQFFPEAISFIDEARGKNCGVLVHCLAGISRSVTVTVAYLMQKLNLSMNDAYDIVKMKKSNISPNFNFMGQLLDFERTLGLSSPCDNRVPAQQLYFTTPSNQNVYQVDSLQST

Structure (SMILES)	cell count [1]	inhibition [1]	inhibition [2]	nuclei count [2] [%]	z-score [3, 10]	z-score [3, 11]	z-score [3, 12]	inhibition [4]	fluorescence slope [5]	NADPH fluorescence slope [6]	fluorescence slope [7]	outcome [8]	inhibition [9]
COC(=O)c1sc(NC(=O)c2oc3ccccc3c2C)nc1C	594	-0.2% (inactive)	-146% (inactive)	150	0.222	-0.561	-0.214	25.8% (inactive)	-0.269 (inactive)	-4e-05 (inactive)	0.00832 (inactive)	inactive	-10.3% (inactive)
COCC(C)Nc1ncnc2c1cnn2-c1ccc(Cl)cc1 (stereo unspecified)	607	-19.2% (inactive)	-34.4% (inactive)	170	1.51	-0.865	0.282	3.42% (inactive)	-0.398 (inactive)	-1.2e-05 (inactive)	0.00516 (inactive)	inactive	18.7% (inactive)
Cc1cc2nncn2c(Cc2ccccc2)n1	407	-7.4% (inactive)	-152% (inactive)	183	-1.1	0.267	0.816	-6.59% (inactive)	-0.428 (inactive)	-0.000108 (inactive)	0.00485 (inactive)	inactive	-3.56% (inactive)
CN(C)CCNC(=O)C12CC3(C)CC(C)(CC(C)(C3)C1)C2	524	-4.4% (inactive)	-34.6% (inactive)	118	-1.47	1.88	-1.54	-6.59% (inactive)	-0.465 (inactive)	-0.000122 (inactive)	0.00507 (inactive)	inactive	-10.5% (inactive)
CSc1nc2[nH]c3c(c2c2ncnn12)CCCC3	547	-3.6% (inactive)	37.3% (inactive)	171	-0.205	-0.317	-0.0331	1.98% (inactive)	-0.379 (inactive)	-4.9e-05 (inactive)	0.00321 (inactive)	inactive	44.1% (inactive)
CCCCOC(=O)CCc1nc2ccccc2[nH]1	716	-2.4% (inactive)	-50.5% (inactive)	195	-0.361	0.108	1.13	-3.97% (inactive)	-0.484 (inactive)	-5.5e-05 (inactive)	0.00514 (inactive)	inactive	8.4% (inactive)
O=C(O)c1ccc(C2CCCCC2)cn1	532	0.5% (inactive)	-129% (inactive)	197	-1.16	0.871	-1.14	3.97% (inactive)	-0.444 (inactive)	-4.4e-05 (inactive)	0.00555 (inactive)	inactive	-1.91% (inactive)
C=CCOc1ccc(/C(O)=C2\C(=O)C(=O)N(CCN(C)C)C2c2cccs2)cc1 (stereo unspecified)	642	2.8% (inactive)	-0.3% (inactive)	181	0.295	1.17	0.318	12.8% (inactive)	-0.469 (inactive)	-6.6e-05 (inactive)	0.00599 (inactive)	inactive	10.2% (inactive)
COc1cccc(C2=CC(c3ccc(N(C)C)cc3)n3nnnc3N2)c1 (stereo unspecified)	525	0.8% (inactive)	27.7% (inactive)	156	-0.234	1.06	0.0937	9.91% (inactive)	-0.33 (inactive)	-3.6e-05 (inactive)	0.00494 (inactive)	inactive	-6.32% (inactive)
CC(=O)[C@H]1[C@@H]2C(=O)N(c3cccc(Cl)c3)C(=O)[C@@H]2[C@H]2c3ccccc3C=CN21	652	0% (inactive)	5.3% (inactive)	144	0.229	0.26	-0.893	-2.47% (inactive)	-0.495 (inactive)	-3.6e-05 (inactive)	0.00696 (inactive)	inactive	18.1% (inactive)
O=C(O)c1cc2cccc(S(=O)(=O)N3CCOCC3)c2cc1O	655	-1.8% (inactive)	-122% (inactive)	164	-0.358	0.0278	-2.77	-9.66% (inactive)	-0.0405 (active)	-1e-05 (inactive)	0.00567 (inactive)	inactive	-7.07% (inactive)
CCOC(=O)C(O)(C1C(=O)CC(C)(C)CC1=O)C(F)(F)F (stereo unspecified)	681	-12.6% (inactive)	-174% (inactive)	160	-0.979	0.326	3.57	-9.53% (inactive)	-0.44 (inactive)	-4.6e-05 (inactive)	0.00523 (inactive)	inactive	3.71% (inactive)
COCc1[nH]nc2c1C(c1ccc(OC)cc1)C(C#N)=C(N)O2 (stereo unspecified)	664	-8.1% (inactive)	0.4% (inactive)	142	-1.64	0.0391	-2.4	-4.27% (inactive)	-0.477 (inactive)	-6e-05 (inactive)	0.006 (inactive)	inactive	0.628% (inactive)
CCOC(=O)C1=C(C)NC(=O)C1CC(=O)Nc1ccccc1 (stereo unspecified)	377	-4.8% (inactive)	-73.4% (inactive)	139	-0.173	0.561	0.408	3.42% (inactive)	-0.443 (inactive)	-0.000122 (inactive)	0.00567 (inactive)	inactive	-5.87% (inactive)
O=C1CCCN1c1ccc(S(=O)(=O)NCc2ccco2)cc1	702	3.6% (inactive)	-53.1% (inactive)	180	0.977	-0.343	1.6	15.9% (inactive)	-0.489 (inactive)	-3.7e-05 (inactive)	0.00466 (inactive)	inactive	15.5% (inactive)
C/C(NC(=O)c1ccccc1F)=C1\C(=O)C[C@@H]2[C@H]1C2(C)C	697	-13.5% (inactive)	-170% (inactive)	187	-0.142	0.763	-0.13	-2.47% (inactive)	-0.483 (inactive)	-0.000131 (inactive)	0.00606 (inactive)	inactive	24.1% (inactive)
COC(=O)c1sc2nc(N3CCCCC3)c3c(c2c1N)CC(C)(C)N(C)C3	365	-3.8% (inactive)	-114% (inactive)	173	-0.314	1.33	0.691	3.42% (inactive)	-0.155 (active)	8.1e-06 (inactive)	0.00431 (inactive)	inactive	7.69% (inactive)
CC1(C)Cc2c(c(N3CCOCC3)nc3sc4c(NCc5ccco5)nnnc4c23)CS1	504	-8.4% (inactive)	-6.5% (inactive)	116	1.05	-0.977	0.343	19.8% (inactive)	-0.419 (inactive)	-5e-06 (inactive)	0.00933 (inactive)	inactive	15.9% (inactive)
CN(C)c1nc(OCCNC(=O)Nc2ccccc2)nc(N(C)C)n1	519	-7.6% (inactive)	-47.8% (inactive)	104	0.724	-0.537	-0.187	5.42% (inactive)	-0.522 (inactive)	5.3e-05 (inactive)	0.00455 (inactive)	inactive	36.3% (inactive)
Cc1cc(C)n(S(=O)(=O)/C=C/c2ccccc2)n1	395	-10.4% (inactive)	-329% (inactive)	150	8.45e-06	-0.53	0.596	-10.6% (inactive)	-0.475 (inactive)	-0.000103 (inactive)	0.00397 (inactive)	inactive	25.5% (inactive)
Cc1cc(=O)n2[nH]c(N3C(=O)CCC3=O)nc2n1	527	-1.3% (inactive)	47.3% (inactive)	172	-0.749	-0.115	1.44	-5.95% (inactive)	-0.397 (inactive)	-2.7e-05 (inactive)	0.00594 (inactive)	inactive	4.51% (inactive)
CCOc1ccc2c(c1)n([O-])c1c([n+]2=O)CCCC1	345	6.9% (inactive)	-31.4% (inactive)	84.7	-0.67	0.548	-1.91	23.4% (inactive)	-0.4 (inactive)	-0.000101 (inactive)	0.0052 (inactive)	inactive	32.8% (inactive)
Cc1c(Cl)cccc1N1C(=O)C2ON(c3ccccc3)C(c3cccnc3)C2C1=O (stereo unspecified)	542	-6.8% (inactive)	9.6% (inactive)	83.2	0.393	0.964	-1.74	6.04% (inactive)	-0.497 (inactive)	-1.3e-05 (inactive)	0.00557 (inactive)	inactive	20% (inactive)
N#Cc1cccc(-n2c(-c3ccccc3)nnc2-c2ccccc2)c1C#N	587	-2.7% (inactive)	-7.1% (inactive)	99.3	-3.17	1.25	1.22	-7.86% (inactive)	-0.508 (inactive)	-6.3e-05 (inactive)	0.00624 (inactive)	inactive	6.01% (inactive)
Cc1nc(NCCCO)c(C#N)c2c1COC(C)(C)C2	588	-3.1% (inactive)	-70% (inactive)	142	-0.306	-0.435	-0.462	12.8% (inactive)	-0.432 (inactive)	-9.1e-05 (inactive)	0.00443 (inactive)	inactive	24% (inactive)
COc1ccc(C2NC3=C(CCC3)C3(C#N)C(OC)(OC)N=C(N)C23C#N)cc1 (stereo unspecified)	535	-13.1% (inactive)	-35.8% (inactive)	134	-0.336	0.913	0.179	1.42% (inactive)	-0.438 (inactive)	-3.3e-05 (inactive)	0.0052 (inactive)	inactive	30.4% (inactive)
CCC(NC(=O)Nc1nccs1)(C(F)(F)F)C(F)(F)F	600	-9% (inactive)	21.5% (inactive)	89	0.356	1.04	-0.804	-11.4% (inactive)	-0.475 (inactive)	-3.1e-05 (inactive)	0.0066 (inactive)	inactive	-12.6% (inactive)
